GRK2 inh: compounds blocking aptamer binding on GRK2 – biochemical, human GRK2, bead flow cytometry, HTS, primary screen | Beta-adrenergic receptor kinase 1 (Homo sapiens), P25098 | FAM-aptamer displacement from GRK2 | inhibition of aptamer binding, % at 10 µM | 0.59% of 330,000 active | AID 488847, 2010;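 active means inhibition of aptamer binding above 40%, roughly 3 SD of noise, on plates passing a quality check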;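 further: median bead fluorescence of bound FAM aptamer so fluorescent compounds give negative values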
Target sequence (P25098 whole entry, looked up): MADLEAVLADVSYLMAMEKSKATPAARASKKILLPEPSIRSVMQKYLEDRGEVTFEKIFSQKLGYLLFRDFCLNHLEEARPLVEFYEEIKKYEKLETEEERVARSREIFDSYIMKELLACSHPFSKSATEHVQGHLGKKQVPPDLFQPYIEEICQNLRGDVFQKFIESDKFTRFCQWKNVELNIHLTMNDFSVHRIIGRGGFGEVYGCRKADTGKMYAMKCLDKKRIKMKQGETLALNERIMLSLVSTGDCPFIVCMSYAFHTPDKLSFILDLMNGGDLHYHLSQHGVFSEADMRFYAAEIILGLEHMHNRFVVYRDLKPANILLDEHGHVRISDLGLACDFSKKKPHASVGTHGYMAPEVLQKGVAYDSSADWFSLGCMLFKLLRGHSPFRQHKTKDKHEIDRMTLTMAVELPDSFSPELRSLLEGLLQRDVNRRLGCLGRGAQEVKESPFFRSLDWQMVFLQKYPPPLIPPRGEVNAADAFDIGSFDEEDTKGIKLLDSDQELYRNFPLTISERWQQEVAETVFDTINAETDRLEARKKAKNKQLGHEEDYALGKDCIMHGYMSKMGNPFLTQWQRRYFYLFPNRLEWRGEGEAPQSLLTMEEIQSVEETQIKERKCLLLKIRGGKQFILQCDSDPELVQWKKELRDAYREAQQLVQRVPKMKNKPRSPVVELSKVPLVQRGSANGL
Rin1-Abl PPI inh: inhibitors of Rin1-Abl protein binding, primary screen, biochemical, TR-FRET. Tyrosine-protein kinase ABL1 (Homo sapiens) + Ras and Rab interactor 1 (Homo sapiens), …. inhibition, % at 7.35 µM. 0.4% of 360,000 active. AID 588664, 2011; in the data active means inhibition above about 5%, passing the limit was not always enough
SR-BI uptake up: activators of SR-BI mediated DiI-HDL uptake, primary screen, ldlA[mSR-BI] CHO cells, DiI fluorescence. 0.096% of 320,000 active. activation, % at 12.5 µM. 3 h; 100 = double the neutral-control signal;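 active means mean replicate activation of at least 60% and every replicate at or above 60%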
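Material: SR-BI-overexpressing, LDLR-lacking CHO cells | Dosing: Single compound concentration, delivered by pin transfer | Probe or stimulus: Labelled HDL, 10 µg/mL | Signal: Bottom-read cell fluorescence after medium removal, ex 550/em 595 nm | Schedule: 3 h, 37 °C | Evaluation: HDL uptake via cellular fluorescence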
SR-BI DiI inh: inhibitors of SR-BI mediated HDL lipid uptake, primary screen, ldlA[mSR-BI] cells, fluorescence, single point; Scavenger receptor class B member 1 (Mus musculus), Q61009; ldlA[mSR-BI] CHO cells, DiI-HDL uptake fluorescence, 3 h; inhibition, % at 12.5 µM; 0.96% of 320,000 active; AID 488896, 2010;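 active means mean replicate inhibition of at least 70% and a set share of replicates each scoring 70 or more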
GRK2 CP1: GRK2 aptamer-displacing inhibitors, retest, confirmation, biochemical, cherry pick 1, bead flow cytometry; shares compounds with GRK2 inh; bead-bound GRK2, FAM-aptamer displacement; aptamer displacement, % at 10 µM; 4% of 2,000 active;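 active means aptamer displacement above 40%, near three times the noise of non-fluorescent compounds, on plates passing quality checks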;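 further: negative values mostly reflect intrinsic compound fluorescence rather than true enhancement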
Aptamer quench: counter-screen for GRK2 aptamer inhibitors: fluorescent aptamer quenchers; fluorescence change (kMESF span), kMESF (concentration not given with the values); 110 tested, under 10 active; Fluorescent RNA aptamer beads, quenching, flow cytometry; stronger effect = higher value; shares compounds with GRK2 inh;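 active means compounds whose bead fluorescence drops by more than 37 kMESF across the dose range, marking them as dye quenchers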
FAM quench CP1: aptamer fluorescence quenching in GRK2 counter-screen; shares compounds with GRK2 inh; Carboxyfluorescein RNA aptamer on beads, flow cytometry quenching; stronger effect = lower value; fluorescence response (% of DMSO), % at 10 µM; 2,000 tested, under 10 active; AID 504580;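 active means compounds that quench the bead-bound fluorescent RNA probe, cutting fluorescence to under half of the solvent control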;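 further: counterscreen run without GRK2 so only probe quenching by compound is measured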
GRK2 confirm 2: GRK2 aptamer-displacing inhibitors, hit retest, confirmation, biochemical, cherry pick 2, bead flow cytometry | 360 tested, under 10 active | inhibition of aptamer binding, % at 10 µM | AID 504782, 2011 | bead-bound GRK2, FAM-aptamer displacement | shares compounds with GRK2 inh;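 active means inhibition of aptamer binding above 40%, about triple the noise seen with nonglowing compounds, on plates passing quality control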;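 further: negative values mostly come from compounds that fluoresce themselves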
FAM quench SP: counter-screen for GRK2 binding hits: quenchers of fluorescent RNA aptamer; shares compounds with GRK2 inh; carboxyfluorescein RNA aptamer beads, flow cytometry quenching; stronger effect = lower value; fluorescence response vs DMSO, % at 10 µM; 360 tested, under 10 active; AID 588494;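 active means response vs DMSO under 50%, meaning signal dropped by over half, treated as fluorescence quencher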;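 further: labelled aptamer on streptavidin beads without GRK2 as a quench counter-screen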
FAM quench PS1: quenchers of FAM-labeled RNA aptamer fluorescence, dose response, artefact control for GRK2 aptamer binding project, biochemical, powder set 1, flow cytometry; AID 588496, 2011; Bead-bound FAM RNA aptamer fluorescence quenching; stronger effect = lower value; shares compounds with GRK2 inh; fluorescence ratio to DMSO, % at 11.1 µM; 35 tested, under 10 active;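 active means compounds that dim the fluorescent label, raw bead signal shifting by over 33 units between lowest and highest dose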
Each line names hits and unclear results; the compound was inactive in the other large screens (follow-up assays come after a bar, where shown). Rows were chosen to be rich in hits. Some 1.9% of all compounds tested hit in one or more screens of this group.

Cc1cc(Cl)cc(C)c1OCCn1ccnc1	GRK2 inh 42.0 | GRK2 confirm 2 inactive | FAM quench SP inactive
COc1cc2oc3cc(C#Cc4ccc(N)cc4)ccc3c(=O)c2cc1OC	GRK2 inh 70, SR-BI DiI inh inconclusive | GRK2 CP1 inactive | FAM quench CP1 inactive
COc1ccc(N(CC(=O)NC2CCCC2)S(=O)(=O)c2c(C)[nH]c(=O)[nH]c2=O)cc1	none | GRK2 CP1 inactive | FAM quench CP1 inactive
COc1cccc(-c2cc(C(=O)N/N=C/c3cccc(OC)c3OC)c3ccccc3n2)c1	none
COc1cc(NC(=O)c2ccc(-c3cnn(C)c3)c3ccoc23)cc(OC)c1OC	none (no result: GRK2 inh, SR-BI uptake up, SR-BI DiI inh)
COc1ccc(C(=O)NCC(c2ccco2)N(C)C)cc1S(=O)(=O)NCc1ccc(Cl)cc1 (stereo not drawn)	none
C/C(=C\C(=O)c1ccc(Br)cc1)NNC(=O)c1ccc(O)cc1	none
Cc1nnc(Nc2ccc(C(=O)NCCO)cc2)c2ccccc12	GRK2 inh 49 | GRK2 CP1 inactive | FAM quench CP1 inactive
CCCCN(C=O)c1c(CC)nc2c(OCc3ccc(Cl)cc3)cccn12	none (no result: GRK2 inh, SR-BI uptake up, SR-BI DiI inh)
CCn1c2ccc(C)cc2c2nnc(SCCN3CCOCC3)nc21	none
CCNc1nc(SCC(=O)Nc2ccc(Cl)c(Cl)c2)nc(N(C)C)n1	GRK2 inh 45.0 | GRK2 CP1 inactive | FAM quench CP1 inactive
CN(CC(=O)NCCc1ccc(S(N)(=O)=O)cc1)S(=O)(=O)c1ccc(Br)s1	GRK2 inh 90 (no result: SR-BI uptake up, SR-BI DiI inh) | GRK2 CP1 inactive | FAM quench CP1 inactive
COc1ccccc1NC(=O)CN1CCN(CC(=O)Nc2ccc(F)cc2)CC1	none
COc1ccc(OC)c(-c2oc3ccccc3c(=O)c2O)c1	none
Cc1ccc2[nH]c3c(=O)n(CC(=O)NCCCN(C)Cc4ccccc4)ncc3c2c1	none
O=C(O)CS(=O)(=O)CC(=O)NCc1cccc(C(F)(F)F)c1	none
COC(=O)c1ccc(CS(=O)(=O)c2ccccc2C)o1	none | GRK2 confirm 2 inactive | FAM quench SP inactive
COc1ccccc1NC(=S)N1C2CCC1CC(NC(=O)NC13CC4CC(CC(C4)C1)C3)C2 (stereo not drawn)	GRK2 inh 46 | GRK2 CP1 inactive | FAM quench CP1 inactive
CCC1=NN(C(=O)C(=O)Nc2ccc(OC)cc2)C(O)(C(F)(F)F)C1 (stereo not drawn)	none
O=C(O)Cc1ccc(-n2cccc2)cc1	GRK2 inh 99.0 | GRK2 CP1 99.0 | Aptamer quench inactive | FAM quench CP1 inactive | FAM quench PS1 inactive
NC(CCc1ccccc1)c1csc(Nc2cnccn2)n1 (stereo not drawn)	none (no result: GRK2 inh, SR-BI uptake up, SR-BI DiI inh)
O=C(O)c1ccc(CS(=O)(=O)c2cccc(C(F)(F)F)c2)o1	none | GRK2 confirm 2 inactive | FAM quench SP inactive
CC(C)Sc1nc2c([nH]1)c(=N)ncn2Cc1ccccc1	GRK2 inh 81 | GRK2 CP1 inactive | FAM quench CP1 inactive
Cc1ccc(S(=O)(=O)NCC2COc3ccccc3O2)cc1 (stereo not drawn)	none
COCCNC(=O)c1c[nH]c2ccc(S(=O)(=O)Nc3ccc(F)cc3F)cc2c1=O	GRK2 inh 91 | GRK2 CP1 inactive | FAM quench CP1 inactive
C#CCOCCOCCOCCNc1nc(N2CCN(C(=O)CCCCCCCCCCNC(=O)[C@@H](CCSC)n3cc(CCO)nn3)CC2)nc(N2CCN(C(=O)CCCCCCCCCCNC(=O)[C@@H]([C@H](C)O)n3cc(C)nn3)CC2)n1	none
COc1ccc(C(=S)Nc2ccc(C)cc2)cc1	GRK2 inh 100 | GRK2 CP1 inactive | FAM quench CP1 inactive
O=C(N/N=C/c1c(O)ccc2ccccc12)Nc1ccccc1	GRK2 inh 43.0 (no result: Rin1-Abl PPI inh, SR-BI uptake up, SR-BI DiI inh) | GRK2 CP1 inactive | FAM quench CP1 inactive
Cc1ccc(C(=O)N/N=C\c2sccc2C)cn1	none
COc1ccc(-c2cc(C(F)(F)F)n3nc(C(N)=O)cc3n2)cc1	none (no result: GRK2 inh, SR-BI uptake up, SR-BI DiI inh)
O=C(NC1CCCCC1)N1CCN(CCc2ccccc2)CC1	GRK2 inh 70.0 | GRK2 CP1 inactive | FAM quench CP1 inactive
C#CCOCCOCCOCCNc1nc(N2CCOCC2)nc(N2CCN(C(=O)[C@H](CO)n3cc([C@@H](N)C(C)C)nn3)CC2)n1	GRK2 inh 74 | GRK2 confirm 2 inactive | FAM quench SP inactive
CCc1nc2ccc(C(=O)N3CCN(S(=O)(=O)CC)CC3)cn2c1N(CC)CCOC	none (no result: GRK2 inh, SR-BI uptake up, SR-BI DiI inh)
COc1ccc(NC(=O)C(=O)N2N=C3CCCCC3C2(O)C(F)(F)F)cc1 (stereo not drawn)	GRK2 inh 41.0 | GRK2 confirm 2 inactive | FAM quench SP inactive
CCOC(=O)Cn1cc(Cn2c3ccccc3c(=O)n2C(C)C)nn1	none (no result: GRK2 inh, SR-BI uptake up, SR-BI DiI inh)
CCC(=O)N1CCc2cc(S(=O)(=O)CCC(=O)Nc3ccc(CC)cc3)ccc21	none | GRK2 confirm 2 inactive | FAM quench SP inactive
CCOC(=O)CC(NS(=O)(=O)c1ccc2[nH]cc(C(=O)O)c(=O)c2c1)c1ccc(OCC)c(OC)c1 (stereo not drawn)	GRK2 inh 89.0 (no result: SR-BI uptake up, SR-BI DiI inh) | GRK2 CP1 70.2 | Aptamer quench inactive | FAM quench CP1 inactive
CC1CCC(NC(=O)N(CCCl)N=O)CC1 (stereo not drawn)	none | GRK2 CP1 inactive | FAM quench CP1 inactive
CC(=NO)c1ccc2c(c1)C(=NO)c1ccccc1-2	none (no result: GRK2 inh)
CCN(C(=O)CN1C(=O)/C(=C/c2ccccc2)SC1=S)C1CCS(=O)(=O)C1 (stereo not drawn)	none
CC12CCC(C(=O)n3c1nc1ccccc13)C2(C)C (stereo not drawn)	none | GRK2 CP1 inactive | FAM quench CP1 inactive
COc1cc(C(=O)Nc2nc3ccc(C)cc3s2)ccc1OCc1c(C)noc1C	none
CC(C)C(c1nnnn1C(C)(C)C)N1CCOCC1 (stereo not drawn)	GRK2 inh 47.0 | GRK2 CP1 inactive | FAM quench CP1 inactive
O=C(O)c1cccc2cc(-c3ccccc3)oc(=O)c12	none | GRK2 CP1 inactive | FAM quench CP1 inactive
Cc1ccc(Oc2nc3ccccn3c(=O)c2/C=C(\C#N)C(=O)NC2CCS(=O)(=O)C2)cc1 (stereo not drawn)	GRK2 inh 75 | GRK2 CP1 inactive | FAM quench CP1 inactive

Screens as filed in PubChem BioAssay.
